Assays:
Type in all cases: functional
T47D [1] = assay: Inhibition of PR-A mRNA gene expression in human T47D cells at 100 nM by syber green assay
In short: (§1)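 T47D cells plated at 80,000/well without antibiotics two days before Oligofectamine transfection with agRNA duplex (25 or 100 nM final); medium changed at 24 h, harvest day 5 unless stated otherwise. TRIzol total RNA; PR mRNA by real-time PCR with SYBR Green: 50 °C 2 min, 95 °C 10 min, 40 cycles 95 °C 15 s/60 °C 1 min.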

T47D [2] = assay: Inhibition of PR-B mRNA gene expression in human T47D cells at 100 nM by syber green assay
In short: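 T47D cells in RPMI-1640 with 10% FBS, NEAA, insulin, 37 °C, 5% CO2. Plated two days before transfection without antibiotics. Oligofectamine-mediated duplex RNA transfection at 100 nM final, medium changed at 24 h, harvest five days post-transfection. Total RNA extracted with TRIzol. hPR mRNA quantified by SYBR Green qPCR: 50 °C 2 min, 95 °C 10 min, then 40 cycles of 95 °C 15 s / 60 °C 1 min.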

T47D [3] = assay: Inhibition of PR-A gene expression in human T47D cells at 25 nM by syber green assay; in short: as §1
T47D [4] = assay: Inhibition of PR-B gene expression in human T47D cells at 25 nM by syber green assay; in short: as §1

| Structure (SMILES) | inhibition at 0.1 µM (T47D [1]) [%] | inhibition at 0.1 µM (T47D [2]) [%] | inhibition at 0.025 µM (T47D [3]) [%] | inhibition at 0.025 µM (T47D [4]) [%] |
| --- | --- | --- | --- | --- |
| Cc1cn([C@H]2C[C@H](OP(=O)(O)OC[C@H]3O[C@@H](n4cnc5c(=O)[nH]c(N)nc54)C[C@@H]3OP(=O)(O)OC[C@H]3O[C@@H](n4cc(C)c(=O)[nH]c4=O)C[C@@H]3OP(=O)(O)OC[C@H]3O[C@@H](n4ccc(N)nc4=O)C[C@@H]3OP(=O)(O)OC[C@H]3O[C@@H](n4cc(C)c(=O)[nH]c4=O)C[C@@H]3OP(=O)(O)OC[C@H]3O[C@@H](n4cnc5c(=O)[nH]c(N)nc54)C[C@@H]3OP(=O)(O)OC[C@H]3O[C@@H](n4cnc5c(=O)[nH]c(N)nc54)C[C@@H]3OP(=O)(O)OC[C@H]3O[C@@H](n4ccc(N)nc4=O)C[C@@H]3OP(=O)(O)OC[C@H]3O[C@@H](n4ccc(N)nc4=O)C[C@@H]3OP(=O)(O)OC[C@H]3O[C@@H](n4cnc5c(N)ncnc54)C[C@@H]3OP(=O)(O)OC[C@H]3O[C@@H](n4cnc5c(=O)[nH]c(N)nc54)C[C@@H]3OP(=O)(O)OC[C@H]3O[C@@H](n4cc(C)c(=O)[nH]c4=O)C[C@@H]3OP(=O)(O)OC[C@H]3O[C@@H](n4ccc(N)nc4=O)C[C@@H]3OP(=O)(O)OC[C@H]3O[C@@H](n4ccc(N)nc4=O)C[C@@H]3OP(=O)(O)OC[C@H]3O[C@@H](n4cnc5c(N)ncnc54)C[C@@H]3OP(=O)(O)OC[C@H]3O[C@@H](n4ccc(N)nc4=O)C[C@@H]3OP(=O)(O)OC[C@H]3O[C@@H](n4cnc5c(N)ncnc54)C[C@@H]3OP(=O)(O)OC[C@H]3O[C@@H](n4cnc5c(=O)[nH]c(N)nc54)C[C@@H]3OP(=O)(O)OC[C@H]3O[C@@H](n4ccc(N)nc4=O)C[C@@H]3O)[C@@H](CO)O2)c(=O)[nH]c1=O | < 20 | < 20 |  |  |
| Cc1cn([C@H]2C[C@H](OP(=O)(O)OC[C@H]3O[C@@H](n4cc(C)c(=O)[nH]c4=O)C[C@@H]3O)[C@@H](COP(=O)(O)O[C@H]3[C@@H](O)[C@H](n4ccc(N)nc4=O)O[C@@H]3COP(=O)(O)O[C@H]3[C@@H](O)[C@H](n4cnc5c(=O)[nH]c(N)nc54)O[C@@H]3COP(=O)(O)O[C@H]3[C@@H](O)[C@H](n4cnc5c(N)ncnc54)O[C@@H]3COP(=O)(O)O[C@H]3[C@@H](O)[C@H](n4cnc5c(=O)[nH]c(N)nc54)O[C@@H]3COP(=O)(O)O[C@H]3[C@@H](O)[C@H](n4cnc5c(N)ncnc54)O[C@@H]3COP(=O)(O)O[C@H]3[C@@H](O)[C@H](n4ccc(N)nc4=O)O[C@@H]3COP(=O)(O)O[C@H]3[C@@H](O)[C@H](n4ccc(N)nc4=O)O[C@@H]3COP(=O)(O)O[C@H]3[C@@H](O)[C@H](n4ccc(=O)[nH]c4=O)O[C@@H]3COP(=O)(O)O[C@H]3[C@@H](O)[C@H](n4cnc5c(=O)[nH]c(N)nc54)O[C@@H]3COP(=O)(O)O[C@H]3[C@@H](O)[C@H](n4cnc5c(N)ncnc54)O[C@@H]3COPO[C@H]3[C@@H](O)[C@H](n4ccc(N)nc4=O)O[C@@H]3COP(=O)(O)O[C@H]3[C@@H](O)[C@H](n4cnc5c(=O)[nH]c(N)nc54)O[C@@H]3COP(=O)(O)O[C@H]3[C@@H](O)[C@H](n4cnc5c(=O)[nH]c(N)nc54)O[C@@H]3COP(=O)(O)O[C@H]3[C@@H](O)[C@H](n4cnc5c(=O)[nH]c(N)nc54)O[C@@H]3COP(=O)(O)O[C@H]3[C@@H](O)[C@H](n4ccc(=O)[nH]c4=O)O[C@@H]3COP(=O)(O)O[C@H]3[C@@H](O)[C@H](n4ccc(N)nc4=O)O[C@@H]3COP(=O)(O)O[C@H]3[C@@H](O)[C@H](n4ccc(=O)[nH]c4=O)O[C@@H]3COP(=O)(O)O[C@H]3[C@@H](O)[C@H](n4ccc(N)nc4=O)O[C@@H]3COP(=O)(O)O[C@H]3[C@@H](O)[C@H](n4ccc(=O)[nH]c4=O)O[C@@H]3CO)O2)c(=O)[nH]c1=O (some centres not stated) | < 20 | < 20 |  |  |
| Cc1cn([C@@H]2O[C@H](COP(=O)(O)O[C@H]3C[C@H](n4cc(C)c(=O)[nH]c4=O)O[C@@H]3COP(=O)(O)O[C@H]3[C@@H](O)[C@H](n4ccc(N)nc4=O)O[C@@H]3COP(=O)(O)O[C@H]3[C@@H](O)[C@H](n4cnc5c(=O)[nH]c(N)nc54)O[C@@H]3COP(=O)(O)O[C@H]3[C@@H](O)[C@H](n4cnc5c(N)ncnc54)O[C@@H]3COP(=O)(O)O[C@H]3[C@@H](O)[C@H](n4ccc(N)nc4=O)O[C@@H]3COP(=O)(O)O[C@H]3[C@@H](O)[C@H](n4cnc5c(N)ncnc54)O[C@@H]3COP(=O)(O)O[C@H]3[C@@H](O)[C@H](n4ccc(N)nc4=O)O[C@@H]3COP(=O)(O)O[C@H]3[C@@H](O)[C@H](n4ccc(N)nc4=O)O[C@@H]3COP(=O)(O)O[C@H]3[C@@H](O)[C@H](n4ccc(=O)[nH]c4=O)O[C@@H]3COP(=O)(O)O[C@H]3[C@@H](O)[C@H](n4cnc5c(=O)[nH]c(N)nc54)O[C@@H]3COP(=O)(O)OC3[C@@H](O)[C@H](n4cnc5c(N)ncnc54)O[C@@H]3COP(=O)(O)O[C@H]3[C@@H](O)[C@H](n4ccc(N)nc4=O)O[C@@H]3COP(=O)(O)O[C@H]3[C@@H](O)[C@H](n4cnc5c(=O)[nH]c(N)nc54)O[C@@H]3COP(=O)(O)O[C@H]3[C@@H](O)[C@H](n4cnc5c(=O)[nH]c(N)nc54)O[C@@H]3COP(=O)(O)O[C@H]3[C@@H](O)[C@H](n4cnc5c(=O)[nH]c(N)nc54)O[C@@H]3COP(=O)(O)O[C@H]3[C@@H](O)[C@H](n4ccc(=O)[nH]c4=O)O[C@@H]3COP(=O)(O)O[C@H]3[C@@H](O)[C@H](n4ccc(N)nc4=O)O[C@@H]3COP(=O)(O)O[C@H]3[C@@H](O)[C@H](n4ccc(=O)[nH]c4=O)O[C@@H]3COP(=O)(O)O[C@H]3[C@@H](O)[C@H](n4cnc5c(=O)[nH]c(N)nc54)O[C@@H]3COP(=O)(O)O[C@H]3[C@@H](O)[C@H](n4ccc(=O)[nH]c4=O)O[C@@H]3CO)[C@@H](O)[C@H]2O)c(=O)[nH]c1=O (some centres not stated) | 67 | 91 | 53 | 75 |
| Cc1cn([C@H]2C[C@H](OP(=O)(O)OC[C@H]3O[C@@H](n4cnc5c(=O)[nH]c(N)nc54)C[C@@H]3OP(=O)(O)OC[C@H]3O[C@@H](n4cc(C)c(=O)[nH]c4=O)C[C@@H]3OP(=O)(O)OC[C@H]3O[C@@H](n4ccc(N)nc4=O)C[C@@H]3OP(=O)(O)OC[C@H]3O[C@@H](n4cc(C)c(=O)[nH]c4=O)C[C@@H]3OP(=O)(O)OC[C@H]3O[C@@H](n4cnc5c(=O)[nH]c(N)nc54)C[C@@H]3OP(=O)(O)OC[C@H]3O[C@@H](n4cnc5c(=O)[nH]c(N)nc54)C[C@@H]3OP(=O)(O)OC[C@H]3O[C@@H](n4ccc(N)nc4=O)C[C@@H]3OP(=O)(O)OC[C@H]3O[C@@H](n4ccc(N)nc4=O)C[C@@H]3OP(=O)(O)OC[C@H]3O[C@@H](n4cnc5c(N)ncnc54)C[C@@H]3OP(=O)(O)OC[C@H]3O[C@@H](n4cnc5c(=O)[nH]c(N)nc54)C[C@@H]3OP(=O)(O)OC[C@H]3O[C@@H](n4cc(C)c(=O)[nH]c4=O)C[C@@H]3OP(=O)(O)OC[C@H]3O[C@@H](n4ccc(N)nc4=O)C[C@@H]3OP(=O)(O)OC[C@H]3O[C@@H](n4ccc(N)nc4=O)C[C@@H]3OP(=O)(O)OC[C@H]3O[C@@H](n4cnc5c(N)ncnc54)C[C@@H]3OP(=O)(O)OC[C@H]3O[C@@H](n4ccc(N)nc4=O)C[C@@H]3OP(=O)(O)OC[C@H]3O[C@@H](n4cnc5c(N)ncnc54)C[C@@H]3OP(=O)(O)OC[C@H]3O[C@@H](n4cnc5c(=O)[nH]c(N)nc54)C[C@@H]3OP(=O)(O)OC[C@H]3O[C@@H](n4ccc(N)nc4=O)C[C@@H]3OP(=O)(O)OC[C@H]3O[C@@H](n4cc(C)c(=O)[nH]c4=O)C[C@@H]3OP(=O)(O)OC[C@H]3O[C@@H](n4cc(C)c(=O)[nH]c4=O)C[C@@H]3O)[C@@H](CO)O2)c(=O)[nH]c1=O | < 20 | < 20 |  |  |
| Cc1cn([C@H]2C[C@H](OP(=O)(O)OC[C@H]3O[C@@H](n4cc(C)c(=O)[nH]c4=O)C[C@@H]3O)[C@@H](COP(=O)(O)O[C@H]3[C@@H](O)[C@H](n4ccc(N)nc4=O)O[C@@H]3COP(=O)(O)O[C@H]3[C@@H](O)[C@H](n4cnc5c(=O)[nH]c(N)nc54)O[C@@H]3COP(=O)(O)O[C@H]3[C@@H](O)[C@H](n4cnc5c(N)ncnc54)O[C@@H]3COP(=O)(O)O[C@H]3[C@@H](O)[C@H](n4ccc(N)nc4=O)O[C@@H]3COP(=O)(O)O[C@H]3[C@@H](O)[C@H](n4cnc5c(N)ncnc54)O[C@@H]3COP(=O)(O)O[C@H]3[C@@H](O)[C@H](n4cnc5c(=O)[nH]c(N)nc54)O[C@@H]3COP(=O)(O)O[C@H]3[C@@H](O)[C@H](n4ccc(N)nc4=O)O[C@@H]3COP(=O)(O)O[C@H]3[C@@H](O)[C@H](n4ccc(=O)[nH]c4=O)O[C@@H]3COP(=O)(O)O[C@H]3[C@@H](O)[C@H](n4cnc5c(=O)[nH]c(N)nc54)O[C@@H]3COP(=O)(O)O[C@H]3[C@@H](O)[C@H](n4cnc5c(N)ncnc54)O[C@@H]3COP(=O)(O)O[C@H]3[C@@H](O)[C@H](n4ccc(N)nc4=O)O[C@@H]3COP(=O)(O)O[C@H]3[C@@H](O)[C@H](n4ccc(N)nc4=O)O[C@@H]3COP(=O)(O)O[C@H]3[C@@H](O)[C@H](n4cnc5c(=O)[nH]c(N)nc54)O[C@@H]3COP(=O)(O)O[C@H]3[C@@H](O)[C@H](n4ccc(N)nc4=O)O[C@@H]3COP(=O)(O)O[C@H]3[C@@H](O)[C@H](n4ccc(=O)[nH]c4=O)O[C@@H]3COP(=O)(O)O[C@H]3[C@@H](O)[C@H](n4ccc(N)nc4=O)O[C@@H]3COP(=O)(O)O[C@H]3[C@@H](O)[C@H](n4ccc(=O)[nH]c4=O)O[C@@H]3COP(=O)(O)O[C@H]3[C@@H](O)[C@H](n4cnc5c(=O)[nH]c(N)nc54)O[C@@H]3COP(=O)(O)O[C@H]3[C@@H](O)[C@H](n4ccc(=O)[nH]c4=O)O[C@@H]3CO)O2)c(=O)[nH]c1=O | < 20 | < 20 |  |  |
